The results in this text go back to ChEMBL document CHEMBL2346575, “Potential CRF1R PET imaging agents: 1-fluoroalkylsubstituted 5-halo-3-(arylamino)pyrazin-2(1H)-ones” (Bioorg Med Chem Lett, 2013).

In one series the test system is Cerebellum. Kind of series: Drug uptake in rat cerebellum after 30 mins. Format: ADME, tissue-based. To be noted: in vivo, 0.5 h.
For a further series, the system named is Cortex. Kind of series: Drug uptake in rat cortex after 30 mins. Format: ADME, tissue-based. To be noted: in vivo, 0.5 h.
The nature of series [1]: Metabolic stability in baboon after 9 mins. Format: ADME, organism-based, Papio. To be noted: in vivo, read-out: Stability.
Series [2] in a line: Lipophilicity, log D of the compound in octanol-phosphate buffer at pH 7.4 after 30 to 40 mins by shake flask method. Format: physicochemical. Summed up:
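Phosphate buffer (25 mM, pH ~7.4) and octanol were pre-saturated overnight. Sample (1.0 mg) in 1 mL octanol added to 50 mL octanol-saturated buffer, shaken hard 30–40 min, then left until the layers separated. Each phase analyzed twice by HPLC.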

Series [3] has as its target T1, Corticotropin-releasing factor receptor 1 (Rattus norvegicus, UniProt P35353).
T1 sequence (P35353 whole entry): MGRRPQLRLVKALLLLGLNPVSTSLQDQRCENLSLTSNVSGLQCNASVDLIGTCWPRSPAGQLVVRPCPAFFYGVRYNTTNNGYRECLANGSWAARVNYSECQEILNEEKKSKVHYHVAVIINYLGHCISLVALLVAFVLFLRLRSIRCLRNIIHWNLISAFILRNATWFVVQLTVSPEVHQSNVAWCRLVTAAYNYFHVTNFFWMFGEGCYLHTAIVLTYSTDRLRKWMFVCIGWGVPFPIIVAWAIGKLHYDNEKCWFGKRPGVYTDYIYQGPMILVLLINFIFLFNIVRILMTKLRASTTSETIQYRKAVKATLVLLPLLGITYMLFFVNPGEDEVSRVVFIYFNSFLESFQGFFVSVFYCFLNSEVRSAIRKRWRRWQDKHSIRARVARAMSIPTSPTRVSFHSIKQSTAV
Kind of series: Displacement of [125I]-o-CRF from CRF1 receptor in rat frontal cortex homogenate after 2 hrs by gamma counting. Format: tissue-based. A digest of the protocol: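 Rat frontal cortex, thawed in 50 mM HEPES (pH 7.0 at 23 °C) with 10 mM MgCl2, 2 mM EGTA and protease inhibitors, then homogenized, spun twice at 32,000×g for 30 min and stored at -70 °C. Membranes (25 µg/well) incubated with 150 pM 125I-o-CRF and test drug, 2 h at 21 °C. Filtered on PEI-treated GF/B, washed with cold PBS/0.01% Triton X-100. Nonspecific binding with 1 µM DMP696.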

The nature of series [4]: Metabolic stability in baboon after 13 mins. Format: ADME, organism-based, Papio. As to conditions: in vivo, read-out: Stability.
Series [5] can be described thus: Drug uptake in rat pituitary gland. Format: ADME, tissue-based. To be noted: in vivo.

In the case of `COCCN(CCOC)c1nc(C)nc2c(-c3ccc([76Br])cc3Cl)c(C)nn12`, the Drug uptake in the series on Cerebellum stood at 0.29 % ID/g; with Cortex it was 0.32 % ID/g. For the molecule `CCCN(CCC)c1cc(C)nc2c(-c3ccc(N(C)[11CH3])nc3)c(C)nn12`, the remaining at 0.15 h in series [1] is 50%. On to `COc1cc(C)c(Nc2nc(Cl)cn([C@@H](COCCF)C3CC3)c2=O)cc1C`, for which the logD in series [2] was found to be 4.6. This molecule displayed an IC50 in series [3] of 0.46 nM. In series [2], `COc1cc(Cl)c(Nc2nc(Cl)cn([C@@H](COCCF)C3CC3)c2=O)c(Cl)c1` showed a logD of 4. This molecule also yielded an IC50 in series [3] of 0.6 nM. For `COc1cc(Cl)c(Nc2nc(Br)cn([C@@H](COCCF)C3CC3)c2=O)c(Cl)c1`, in that order: 4.1 and 0.46 nM. Take `COc1cc(Cl)c(Nc2nc(C#N)cn([C@@H](COCCF)C3CC3)c2=O)c(Cl)c1`: the logD in series [2] is 3.4. Further, the IC50 in series [3] was 7.7 nM. For `COc1nc(Cl)nc(C)c1Nc1nc(Cl)cn([C@@H](COCCF)C2CC2)c1=O`, in that order: 3.3 and 19 nM. For `COc1nc(Cl)nc(C)c1Nc1nc(Br)cn([C@@H](COCCF)C2CC2)c1=O` the same measures were 3.4 and 14 nM. For `Cc1cc(C#N)cc(Cl)c1Nc1nc(Cl)cn([C@@H](COCCF)C2CC2)c1=O`, in that order: 3.7 and 4.5 nM. In series [2], `Cc1cc(C#N)cc(C)c1Nc1nc(Cl)cn([C@@H](COCCF)C2CC2)c1=O` came in with a log distribution coefficient (logD) of 3.4. The molecule also registered an IC50 in series [3] of 7.4 nM. In turn, `N#Cc1cc(Cl)c(Nc2nc(Cl)cn([C@@H](COCCF)C3CC3)c2=O)c(Cl)c1` returned a logD in series [2] of 3.6. The IC50 in series [3] was 5 nM. For `COc1cc(Cl)c2c(c1)CCN2c1nc(Cl)cn([C@@H](COCCF)C2CC2)c1=O` the same measures were 4 and 3.2 nM.

In series [2], `N#Cc1cc(F)c(Nc2nc(Cl)cn([C@@H](COCCF)C3CC3)c2=O)cc1F` gave a logD of 4.6. Also, the IC50 in series [3] was more than 1000 nM. As for `COc1cc(C)c(Nc2nc(Cl)cn([C@@H](CF)C3CC3)c2=O)cc1C`, the logD in series [2] turned out to be 4.5. This molecule came in with an IC50 in series [3] of 1.1 nM.

For the molecule `COc1cc(C)c(Nc2nc(C)cn([C@@H](CF)C3CC3)c2=O)cc1C`, in series [2], the logD is 4.2. The IC50 in series [3] is 0.61 nM. For `COc1nc(C)c(Nc2nc(C)cn([C@@H](CF)C3CC3)c2=O)cc1C`, in that order: 4.1 and 4.7 nM.

Molecule `COc1nc(C)c(Nc2nc(Cl)cn(C(CCF)C3CC3)c2=O)c(OC)n1` (racemic) registered a logD in series [2] of 2.9. This molecule also came in with a 50% inhibitory concentration (IC50) in series [3] of 53 nM.

In the case of `COCCN(CCO[11CH3])c1cc(C)nc2c(-c3ccc(N(C)C)nc3)c(C)nn12` [[11C]DMP696], the remaining at 13 min in series [4] is 50%.

With `CCN(CCCC[18F])c1nc(C)nc2c1c(C)cn2-c1c(C)cc(C)cc1C` [[18F]FBPPA], the Drug uptake in series [5] was 5.59%.
